In ChEMBL document CHEMBL1152467, “Pharmacokinetics and pharmacodynamics of piperaquine in a murine malaria model” (Antimicrob Agents Chemother, 2008):
The source made the active and inactive calls. The rule behind the calls is not given here.

How the values were obtained:
Plasmodium berghei [1] = assay: Antiparasitic activity as reduced parasitaemia against Plasmodium berghei ANKA infected Swiss mice (Mus musculus) at 10 mg/kg intraperitoneal dose 64 hrs post infection; type: functional, organism-based; design: dose 10 mg/kg
Method in brief: (§1)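 Male Swiss mice were infected i.p. with 10^7 P. berghei ANKA-parasitized erythrocytes. At 64 h (3-5% parasitemia) they received a single i.p. dose of piperaquine phosphate suspension: 300, 900 or 2,700 μg in 100 μl (about 10, 30, 90 mg/kg). Parasitemia came from May-Grünwald Giemsa tail-blood thin films, counting 30-100 fields (detection limit about 0.002%). Groups had 13-14 mice; controls had 8.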

Plasmodium berghei [2] = assay: Antiparasitic activity as reduced parasitaemia at day 3 against Plasmodium berghei ANKA infected Swiss mice (Mus musculus) at 30 mg/kg intraperitoneal dose 64 hrs post infection; type: functional, organism-based; design: dose 30 mg/kg; method in brief: as §1
Plasmodium berghei [3] = assay: Antiparasitic activity as reduced parasitaemia against Plasmodium berghei ANKA infected Swiss mice (Mus musculus) at 90 mg/kg intraperitoneal dose 64 hrs post infection; type: functional, organism-based; design: dose 90 mg/kg; method in brief: as §1
Plasmodium berghei [4] = assay: Antiparasitic activity as reduced parasitaemia after 24 hrs against Plasmodium berghei ANKA infected Swiss mice (Mus musculus) at 30 mg/kg intraperitoneal dose 64 hrs post infection; type: functional, organism-based; design: dose 30 mg/kg; method in brief: as §1
Plasmodium berghei [5] = assay: Antiparasitic activity as reduced parasitaemia against Plasmodium berghei ANKA infected Swiss mice (Mus musculus) at 30 mg/kg intraperitoneal dose 64 hrs post infection; type: functional, organism-based; design: dose 30 mg/kg; method in brief: as §1
Plasmodium berghei [6] = assay: Antiparasitic activity as parasitaemia against Plasmodium berghei ANKA infected Swiss mice (Mus musculus) at 30 mg/kg intraperitoneal dose 64 hrs post infection; type: functional; method in brief: as §1
Plasmodium berghei [7] = assay: Antiparasitic activity as reduced parasitaemia after 36 hrs against Plasmodium berghei ANKA infected Swiss mice (Mus musculus) at 30 mg/kg intraperitoneal dosed 64 hrs post infection; type: functional; method in brief: as §1
Plasmodium berghei [8] = assay: Antiparasitic activity as parasitaemia against Plasmodium berghei ANKA infected Swiss mice (Mus musculus) at 10 mg/kg intraperitoneal dose 64 hrs post infection; type: functional; method in brief: as §1
Plasmodium berghei [9] = assay: Antiparasitic activity as peripheral parasitaemia 2 weeks after day 60 reinfection against Plasmodium berghei ANKA infected Swiss mice (Mus musculus) at 90 mg/kg intraperitoneal dose 64 hrs post infection; type: functional
Method in brief: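 Swiss mice given a single i.p. 90 mg/kg piperaquine phosphate 64 h after P. berghei ANKA infection were reinoculated i.p. with 10^7 parasitized erythrocytes on day 60. Age-matched previously uninfected mice (untreated, vehicle, or drug on day 0) were inoculated alongside. Parasitemia was read daily from Giemsa-stained tail-blood films for 2 weeks.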

Plasmodium berghei [10] = assay: Antiparasitic activity as parasitaemia at day 60 against Plasmodium berghei ANKA infected Swiss mice (Mus musculus) at 90 mg/kg intraperitoneal dose 64 hrs post infection; type: functional; method in brief: as §1
Plasmodium berghei [11] = assay: Antiparasitic activity as median survival time against Plasmodium berghei ANKA infected Swiss mice (Mus musculus) at 10 mg/kg intraperitoneal dose 64 hrs post infection; type: functional
Method in brief: (§2)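 Male Swiss mice (5–6 weeks) inoculated i.p. with 10^7 P. berghei ANKA-parasitized erythrocytes. At 64 h (3–5% parasitemia), each received a single i.p. 100 μl PQP suspension in 50% glycerol, 30% phosphate buffer (pH 7.1) and 20% polysorbate 80. Parasitemia was followed on tail-vein Giemsa smears. Mice were euthanized at >40% parasitemia or >10% weight loss within 24 h. Groups of 14 treated, 8 controls.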

Plasmodium berghei [12] = assay: Antiparasitic activity as mean parasitaemia after 22 days against Plasmodium berghei ANKA infected Swiss mice (Mus musculus) at 30 mg/kg intraperitoneal dose 64 hrs post infection; type: functional; method in brief: as §1
Plasmodium berghei [13] = assay: Antiparasitic activity as parasitaemia after 4 days against Plasmodium berghei ANKA infected Swiss mice (Mus musculus) at 90 mg/kg intraperitoneal dose; type: functional; method in brief: as §1
Plasmodium berghei [14] = assay: Antiparasitic activity as parasitaemia at day 16 against Plasmodium berghei ANKA infected Swiss mice (Mus musculus) at 90 mg/kg intraperitoneal dose 64 hrs post infection; type: functional; method in brief: as §1
Plasmodium berghei [15] = assay: Antiparasitic activity as median survival time after 30 days against Plasmodium berghei ANKA infected Swiss mice (Mus musculus) at 30 mg/kg intraperitoneal dose 64 hrs post infection; type: functional; method in brief: as §2
Plasmodium berghei [16] = assay: Antiparasitic activity as reduced parasitaemia after 36 hrs against Plasmodium berghei ANKA infected Swiss mice (Mus musculus) at 10 mg/kg intraperitoneal dosed 64 hrs post infection; type: functional
Method in brief: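 Male Swiss mice (5–6 weeks) infected i.p. with 10^7 P. berghei ANKA-parasitized erythrocytes from BALB/c donor blood diluted in citrate-phosphate-dextrose. Single i.p. dose given at 64 h, suspended in 50% glycerol/30% phosphate buffer pH 7.1/20% polysorbate 80, 100 µl. n = 14; vehicle controls n = 8. Parasitemia counted on methanol-fixed, May-Grünwald Giemsa tail-vein smears, expressed as fold decline from predose level.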

Plasmodium berghei [17] = assay: Antiparasitic activity as reduced parasitaemia at day 22-30 against Plasmodium berghei ANKA infected Swiss mice (Mus musculus) at 30 mg/kg intraperitoneal dose 64 hrs post infection; type: functional; design: scale not given: the % may be the effect or the level left; method in brief: as §1
[18] = Apparent clearance in Swiss mice (Mus musculus) infected with Plasmodium berghei ANKA at 90 mg/kg, intraperitoneally administered 64 hrs after infection; type: ADME, organism-based; design: dose 90 mg/kg, route intraperitoneal; details: in vivo, ip
Method in brief: (§3)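 P. berghei ANKA-infected male Swiss mice (10^7 parasitized erythrocytes i.p.) got one i.p. dose of 2,700 μg piperaquine phosphate (about 90 mg/kg) in glycerol/phosphate buffer/polysorbate 80 suspension, 64 h post-inoculation. Cardiac blood was drawn from 5 mice per time point, 0 h to […]. Plasma piperaquine was measured by HPLC, with concentrations normalized to 90 mg/kg. Noncompartmental and two-compartment fits (1/y2 weighting) used group means.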

Mus musculus [19] = assay: Plasma concentration in Swiss mice (Mus musculus) infected with Plasmodium berghei ANKA at 90 mg/kg, intraperitoneally administered 64 hrs after infection measured after 2 to 7 days; type: ADME, organism-based; design: dose 90 mg/kg, route intraperitoneal; details: in vivo, ip; method in brief: as §3
Mus musculus [20] = assay: Apparent volume of distribution in Swiss mice (Mus musculus) infected with Plasmodium berghei ANKA at 90 mg/kg, intraperitoneally administered 64 hrs after infection; type: ADME, organism-based; design: dose 90 mg/kg, route intraperitoneal; details: in vivo, ip; method in brief: as §3
Plasmodium berghei [21] = assay: Antimalarial activity against chloroquine-sensitive Plasmodium berghei by Peters 4 day test; details: 96 h
[22] = Initial half life in Swiss mice (Mus musculus) infected with Plasmodium berghei ANKA at 90 mg/kg, intraperitoneally by two compartment model assay; type: ADME, organism-based; design: dose 90 mg/kg, route intraperitoneal; details: in vivo, ip, read-out: alphat1/2 (converted); method in brief: as §3
[23] = AUC in healthy Swiss mouse at 90 mg/kg, ip; type: ADME, organism-based; design: dose 90 mg/kg, route intraperitoneal; details: plasma
Method in brief: (§4)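 Uninfected male Swiss mice (6 weeks old) received a single i.p. dose of 2,700 μg piperaquine phosphate suspension (about 90 mg/kg). Cardiac-puncture blood was collected under pentobarbitone from n = 5 per time, 0 h to 25 days. Lithium heparin plasma was assayed by HPLC and normalized to a 90 mg/kg dose. Mean profiles were analysed noncompartmentally and by a two-compartment model (1/y2 weighting).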

[24] = Half life in Swiss mice (Mus musculus) infected with Plasmodium berghei ANKA at 90 mg/kg, intraperitoneally administered 64 hrs after infection; type: ADME, organism-based; design: dose 90 mg/kg, route intraperitoneal; details: in vivo, ip; method in brief: as §3
[25] = Terminal half life in human children; type: ADME, organism-based; details: in vivo, read-out: beta t1/2 (converted)
Plasmodium berghei [26] = assay: Antiparasitic activity as survival at day 30 against Plasmodium berghei ANKA infected Swiss mice (Mus musculus) at 10 mg/kg intraperitoneal dose 64 hrs post infection; type: functional; method in brief: as §2
[27] = Initial half life in healthy Swiss mouse at 90 mg/kg, ip by two compartment model assay; type: ADME, organism-based; design: dose 90 mg/kg, route intraperitoneal; details: in vivo, read-out: alphat1/2 (converted); method in brief: as §4
[28] = Plasma concentration in Swiss mice (Mus musculus) infected with Plasmodium berghei ANKA at 90 mg/kg, intraperitoneally administered 64 hrs after infection measured after 60 days; type: ADME, organism-based; design: dose 90 mg/kg, route intraperitoneal; details: ip; method in brief: as §3
[29] = Plasma concentration in Swiss mice (Mus musculus) infected with Plasmodium berghei ANKA at 90 mg/kg, intraperitoneally administered 64 hrs after infection measured after 30 days; type: ADME, organism-based; design: dose 90 mg/kg, route intraperitoneal; details: ip; method in brief: as §3
Plasmodium berghei [30] = assay: Antiparasitic activity as survival at day 30 against Plasmodium berghei ANKA infected Swiss mice (Mus musculus) at 20-30 mg/kg intraperitoneal dose 64 hrs post infection; type: functional
[31] = Terminal half life in Swiss mice (Mus musculus) infected with Plasmodium berghei ANKA at 90 mg/kg, intraperitoneally by two compartment model assay; type: ADME, organism-based; design: dose 90 mg/kg, route intraperitoneal; details: in vivo, ip, read-out: beta t1/2 (converted); method in brief: as §3
[32] = Half life in healthy Swiss mouse at 90 mg/kg, ip; type: ADME, organism-based; design: dose 90 mg/kg, route intraperitoneal; details: in vivo; method in brief: as §4
[33] = AUC in Swiss mice (Mus musculus) infected with Plasmodium berghei ANKA at 90 mg/kg, intraperitoneally administered 64 hrs after infection; type: ADME, organism-based; design: dose 90 mg/kg, route intraperitoneal; details: plasma, ip; method in brief: as §3
Mus musculus [34] = assay: Apparent volume of distribution in healthy Swiss mouse at 90 mg/kg, ip; type: ADME, organism-based; design: dose 90 mg/kg, route intraperitoneal; details: in vivo; method in brief: as §4
[35] = Toxicity in mouse; type: organism-based; details: in vivo
[36] = Plasma concentration in Swiss mice (Mus musculus) infected with Plasmodium berghei ANKA at 90 mg/kg, intraperitoneally administered 64 hrs after infection measured after 2 hrs; type: ADME, organism-based; design: dose 90 mg/kg, route intraperitoneal; details: ip; method in brief: as §3
[37] = Terminal half life in adult human; type: ADME, organism-based; details: in vivo, read-out: beta t1/2 (converted)
Plasmodium berghei [38] = assay: Antiparasitic activity as parasitaemia after 36 hrs against Plasmodium berghei ANKA infected Swiss mice (Mus musculus) at 90 mg/kg intraperitoneal dose 64 hrs post infection; type: functional; method in brief: as §1
Plasmodium berghei [39] = assay: Antiparasitic activity as survival at day 30 against Plasmodium berghei ANKA infected Swiss mice (Mus musculus) at 30 mg/kg intraperitoneal dose 64 hrs post infection; type: functional; method in brief: as §2
[40] = Apparent clearance in healthy Swiss mouse at 90 mg/kg, ip; type: ADME, organism-based; design: dose 90 mg/kg, route intraperitoneal; details: in vivo; method in brief: as §4
[41] = Terminal half life in healthy Swiss mouse at 90 mg/kg, ip by two compartment model assay; type: ADME, organism-based; design: dose 90 mg/kg, route intraperitoneal; details: in vivo, read-out: beta t1/2 (converted); method in brief: as §4
[42] = Plasma concentration in Swiss mice (Mus musculus) infected with Plasmodium berghei ANKA at 90 mg/kg, intraperitoneally administered 64 hrs after infection measured after 36 hrs; type: ADME, organism-based; design: dose 90 mg/kg, route intraperitoneal; details: ip; method in brief: as §3

Clc1ccc2c(N3CCN(CCCN4CCN(c5ccnc6cc(Cl)ccc56)CC4)CC3)ccnc2c1
Activity (Plasmodium berghei [1]): Active | Activity (Plasmodium berghei [2]): Active | Activity (Plasmodium berghei [3]): Active | Activity (Plasmodium berghei [4]): Active | Activity (Plasmodium berghei [5]): Active

C[C@H]1[C@@H](O)O[C@@H]2O[C@@]3(C)CC[C@H]4[C@H](C)CC[C@@H]1[C@@]24OO3 [ARTENIMOL]
Activity (Plasmodium berghei [6]): 4.6% | fold change (FC) (Plasmodium berghei [7]): 11.9

Clc1ccc2c(N3CCN(CCCN4CCN(c5ccnc6cc(Cl)ccc56)CC4)CC3)ccnc2c1.O=P(O)(O)O [PIPERAQUINE PHOSPHATE]
Activity (Plasmodium berghei [8]): 1.5% | Activity (Plasmodium berghei [9]): <1% | Activity (Plasmodium berghei [10]): < 0.1% | Activity (Plasmodium berghei [11]): 10 days | Activity (Plasmodium berghei [12]): 11% | Activity (Plasmodium berghei [13]): >10% | Activity (Plasmodium berghei [14]): 1.8% | Activity (Plasmodium berghei [15]): 54 days | fold change (FC) (Plasmodium berghei [16]): 12.8 | Activity (Plasmodium berghei [17]): 0.1%

Clc1ccc2c(N3CCN(CCCN4CCN(c5ccnc6cc(Cl)ccc56)CC4)CC3)ccnc2c1 [PIPERAQUINE]
CL/F [18]: 31.7 mL/min/kg | Cp (Mus musculus [19]): 20 ng/mL | Vd (Mus musculus [20]): 1059 L/kg | ED50 (Plasmodium berghei [21]): 4.5 mg/kg | half-life [22]: 0.35 days | AUC [23]: 33500 ng·h/mL | half-life [24]: 16.1 days | half-life [25]: 14 days | Activity (Plasmodium berghei [26]): 0% | half-life [27]: 0.59 days | concentration at 1440 h [28]: 3 ng/mL | concentration at 720 h [29]: > 10 ng/mL | Activity (Plasmodium berghei [30]): 50% | half-life [31]: 15.4 days | half-life [32]: 17.8 days | AUC at 64 h [33]: 27300 ng·h/mL | Vd (Mus musculus [34]): 956 L/kg | LD50 [35]: 1100 mg/kg | concentration at 2 h [36]: 250 ng/mL | half-life [37]: 23 days | Activity (Plasmodium berghei [38]): 0.002% | Activity (Plasmodium berghei [39]): 70% | CL/F [40]: 25.8 mL/min/kg | half-life [41]: 20.7 days | concentration at 36 h [42]: 45 ng/mL
